{"source": "ChEMBL document CHEMBL4049426", "about": "“Identification of the Clinical Candidate (R)-(1-(4-Fluorophenyl)-6-((1-methyl-1H-pyrazol-4-yl)sulfonyl)-4,4a,5,6,7,8-hexahydro-1H-pyrazolo[3,4-g]isoquinolin-4a-yl)(4-(trifluoromethyl)pyridin-2-yl)methanone (CORT125134): A Selective Glucocorticoid Receptor (GR) Antagonist” (J Med Chem, 2017)", "key": {"[1]": {"experiment": "Cmax in Sprague-Dawley CD-1 rat plasma at 3 mg/kg, po administered as cassette dose via gavage measured up to 24 hrs by LC/MS analysis", "assay_type": "ADME, organism-based", "parameters": "dose 3 mg/kg, route oral", "procedure,_shortened": "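Three male Sprague Dawley CD-1 rats (220-250g) with jugular vein catheters; three test compounds plus a reference dosed together by oral gavage, 3mg/kg each, in DMSO:0.5% methylcellulose 10:90 (0.6mg/mL per compound), 5mL/kg. Plasma sampled pre-dose and at 0.25, 0.5, 1, 2, 4, 6, 8, 24 h; LC/MS.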"}, "[2]": {"experiment": "Oral bioavailability in Sprague-Dawley CD-1 rat plasma at 5 mg/kg administered through gavage measured up to 24 hrs by LC/MS analysis", "assay_type": "ADME, organism-based", "procedure,_shortened": "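Jugular-catheterized male Sprague Dawley CD-1 rats (220-250g). Oral arm: five rats, 5mg/kg gavage, 1mg/mL in DMSO:0.5% methylcellulose 10:90, 5mL/kg, sampled pre-dose and 0.25-24 h. i.v. arm: three rats, 1mg/kg, 0.5mg/mL in DMSO:PEG400:propylene glycol 10:45:45, sampled pre-dose and 0.08-24 h. Plasma by LC/MS.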"}, "androgen receptor": {"target": "T1, androgen receptor (Homo sapiens, UniProt P10275)", "T1 sequence (P10275 whole entry)": "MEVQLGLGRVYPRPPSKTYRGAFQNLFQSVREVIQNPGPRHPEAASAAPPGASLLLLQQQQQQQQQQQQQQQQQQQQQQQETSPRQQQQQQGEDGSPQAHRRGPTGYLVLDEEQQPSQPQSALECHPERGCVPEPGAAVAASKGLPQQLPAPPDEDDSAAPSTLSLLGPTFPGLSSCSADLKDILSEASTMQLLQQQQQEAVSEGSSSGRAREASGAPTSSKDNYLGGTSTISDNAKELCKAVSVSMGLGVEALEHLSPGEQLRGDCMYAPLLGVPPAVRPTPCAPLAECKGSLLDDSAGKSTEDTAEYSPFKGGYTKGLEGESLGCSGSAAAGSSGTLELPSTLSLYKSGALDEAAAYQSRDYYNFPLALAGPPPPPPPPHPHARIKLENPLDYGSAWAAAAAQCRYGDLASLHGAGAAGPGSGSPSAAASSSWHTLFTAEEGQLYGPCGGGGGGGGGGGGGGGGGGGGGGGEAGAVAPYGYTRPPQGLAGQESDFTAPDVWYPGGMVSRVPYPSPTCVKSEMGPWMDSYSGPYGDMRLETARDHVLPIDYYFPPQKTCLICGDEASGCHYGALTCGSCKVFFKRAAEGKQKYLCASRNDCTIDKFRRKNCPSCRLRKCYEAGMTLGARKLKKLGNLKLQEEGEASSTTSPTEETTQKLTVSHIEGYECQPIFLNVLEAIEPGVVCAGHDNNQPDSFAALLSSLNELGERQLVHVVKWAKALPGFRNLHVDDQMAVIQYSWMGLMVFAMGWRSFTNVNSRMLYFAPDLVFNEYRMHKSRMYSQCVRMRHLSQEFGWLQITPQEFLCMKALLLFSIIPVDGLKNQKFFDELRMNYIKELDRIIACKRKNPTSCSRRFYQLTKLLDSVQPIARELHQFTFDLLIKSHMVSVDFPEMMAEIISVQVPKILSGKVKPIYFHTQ", "experiment": "Inhibition of radioligand binding to androgen receptor (unknown origin) at 1 uM relative to control"}, "[3]": {"target": "T2, Glucocorticoid receptor (Homo sapiens) (UniProt P04150)", "T2 sequence (whole entry)": "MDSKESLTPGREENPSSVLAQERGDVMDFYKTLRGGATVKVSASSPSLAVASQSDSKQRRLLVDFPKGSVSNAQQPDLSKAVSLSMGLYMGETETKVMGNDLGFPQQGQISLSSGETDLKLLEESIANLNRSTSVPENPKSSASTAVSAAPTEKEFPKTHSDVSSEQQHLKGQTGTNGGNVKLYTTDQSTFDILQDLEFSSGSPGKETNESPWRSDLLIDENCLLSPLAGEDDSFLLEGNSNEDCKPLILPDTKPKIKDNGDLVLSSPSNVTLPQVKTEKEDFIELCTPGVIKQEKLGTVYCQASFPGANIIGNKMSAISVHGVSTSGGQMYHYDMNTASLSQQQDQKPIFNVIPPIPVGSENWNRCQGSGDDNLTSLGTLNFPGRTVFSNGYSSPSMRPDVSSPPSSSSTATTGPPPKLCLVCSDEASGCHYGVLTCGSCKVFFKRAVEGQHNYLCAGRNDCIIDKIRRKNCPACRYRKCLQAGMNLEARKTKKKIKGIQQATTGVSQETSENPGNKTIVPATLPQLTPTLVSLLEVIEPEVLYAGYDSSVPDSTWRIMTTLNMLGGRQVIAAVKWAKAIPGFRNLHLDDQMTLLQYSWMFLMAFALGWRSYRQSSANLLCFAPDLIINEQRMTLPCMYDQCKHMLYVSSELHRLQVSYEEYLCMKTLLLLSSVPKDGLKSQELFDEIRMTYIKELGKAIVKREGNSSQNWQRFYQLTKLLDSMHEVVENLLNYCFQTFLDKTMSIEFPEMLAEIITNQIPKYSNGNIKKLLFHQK", "experiment": "Displacement of fluormone GS Red from human glucocorticoid receptor at 1 uM after 4 hrs by fluorescence polarization assay relative to control"}, "Rattus norvegicus": {"tested_on": "Rattus norvegicus", "experiment": "In vivo antagonist activity at glucocorticoid receptor in Sprague-Dawley rat assessed as reduction in cortisone-induced plasma glucose levels at 7.5 mg/kg, po bid via gavage for 6 days pretreated for 12 hrs followed by cortisone 21-acetate treatment measured 24 hrs after last cortisone 21-acetate treatment", "assay_type": "functional, organism-based", "procedure,_shortened": "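Male Sprague Dawley rats (200-250 g) got vehicle daily for a 3-day baseline, then groups of eight were dosed. Test agent was suspended in DMSO:Tween 80:0.5% HPMC (10:0.1:89.9) and given by oral gavage twice daily for 6 days. Cortisone 21-acetate was given at 30 mg/kg s.c. once daily in 1% methylcellulose. Tail-vein blood was taken 24 h after the last cortisone dose (12 h after the last test dose). Glucose was read with a clinical reagent and insulin by rat ELISA.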"}, "Cytochrome P450 2C8": {"target": "T3, Cytochrome P450 2C8 (Homo sapiens, UniProt P10632)", "T3 sequence (P10632 whole entry)": "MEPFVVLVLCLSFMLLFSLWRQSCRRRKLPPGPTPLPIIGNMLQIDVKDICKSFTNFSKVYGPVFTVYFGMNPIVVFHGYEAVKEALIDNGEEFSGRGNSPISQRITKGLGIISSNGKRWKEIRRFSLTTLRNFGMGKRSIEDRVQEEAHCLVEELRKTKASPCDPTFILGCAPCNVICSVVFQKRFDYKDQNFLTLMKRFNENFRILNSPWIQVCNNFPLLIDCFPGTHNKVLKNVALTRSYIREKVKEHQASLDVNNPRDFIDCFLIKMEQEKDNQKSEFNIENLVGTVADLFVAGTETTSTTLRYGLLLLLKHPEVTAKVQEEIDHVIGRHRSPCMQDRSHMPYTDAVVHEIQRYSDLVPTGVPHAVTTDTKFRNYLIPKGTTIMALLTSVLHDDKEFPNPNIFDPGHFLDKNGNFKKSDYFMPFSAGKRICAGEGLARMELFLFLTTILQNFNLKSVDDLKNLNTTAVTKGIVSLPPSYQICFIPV", "experiment": "Inhibition of CYP2C8 (unknown origin)"}, "Cytochrome P450 3A4": {"target": "Cytochrome P450 3A4 (Homo sapiens, UniProt P08684)", "sequence (P08684 whole entry)": "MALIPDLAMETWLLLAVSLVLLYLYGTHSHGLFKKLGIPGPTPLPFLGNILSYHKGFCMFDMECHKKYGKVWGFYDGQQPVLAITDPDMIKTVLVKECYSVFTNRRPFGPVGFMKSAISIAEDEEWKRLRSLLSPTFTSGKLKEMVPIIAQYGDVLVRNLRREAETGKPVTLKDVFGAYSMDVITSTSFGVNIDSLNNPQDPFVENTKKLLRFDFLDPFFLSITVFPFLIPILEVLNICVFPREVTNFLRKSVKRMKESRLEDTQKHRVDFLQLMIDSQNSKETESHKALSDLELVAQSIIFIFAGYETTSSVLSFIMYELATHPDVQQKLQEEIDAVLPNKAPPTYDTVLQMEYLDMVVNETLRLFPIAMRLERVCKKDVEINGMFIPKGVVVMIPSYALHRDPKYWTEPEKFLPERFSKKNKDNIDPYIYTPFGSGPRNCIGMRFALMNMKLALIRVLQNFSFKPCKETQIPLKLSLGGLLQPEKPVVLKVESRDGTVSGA", "experiment": "Time-dependent inhibition of CYP3A4 (unknown origin)", "assay_type": "ADME"}}, "note": "Calls of active or inactive are those of the source. No cut-off for these calls is given here.", "data": [{"molecule": "Cn1cc(S(=O)(=O)N2CCC3=Cc4c(cnn4-c4ccc(F)cc4)C[C@]3(C(=O)c3cc(C(F)(F)F)ccn3)C2)cn1", "note": "[RELACORILANT]", "values": [{"measurement": "Cmax", "setting": "[1]", "value": 262, "unit": "ng/mL"}, {"measurement": "bioavailability", "setting": "[2]", "value": 89, "unit": "%"}, {"measurement": "inhibition at 1 µM", "setting": "androgen receptor", "value": "< 10", "unit": "%"}, {"measurement": "inhibition", "setting": "[3]", "value": 100, "unit": "%"}, {"measurement": "inhibition", "setting": "Rattus norvegicus", "value": "Active"}, {"measurement": "IC50", "setting": "Cytochrome P450 2C8", "value": 0.21, "unit": "µM"}, {"measurement": "TDI", "setting": "Cytochrome P450 3A4", "value": "Not Active"}]}]}
